This passage reports Ki results from ChEMBL document CHEMBL1127440, “Structure-affinity relationship studies on 5-HT1A receptor ligands. 2. Heterobicyclic phenylpiperazines with N4-aralkyl substituents” (J Med Chem, 1994).

What is called Ki is a measure of affinity in units of concentration, obtained from inhibition or displacement.

This assay deals with T1, 5-hydroxytryptamine receptor 1A (Rattus norvegicus, UniProt P19327).
T1 sequence (P19327 whole entry): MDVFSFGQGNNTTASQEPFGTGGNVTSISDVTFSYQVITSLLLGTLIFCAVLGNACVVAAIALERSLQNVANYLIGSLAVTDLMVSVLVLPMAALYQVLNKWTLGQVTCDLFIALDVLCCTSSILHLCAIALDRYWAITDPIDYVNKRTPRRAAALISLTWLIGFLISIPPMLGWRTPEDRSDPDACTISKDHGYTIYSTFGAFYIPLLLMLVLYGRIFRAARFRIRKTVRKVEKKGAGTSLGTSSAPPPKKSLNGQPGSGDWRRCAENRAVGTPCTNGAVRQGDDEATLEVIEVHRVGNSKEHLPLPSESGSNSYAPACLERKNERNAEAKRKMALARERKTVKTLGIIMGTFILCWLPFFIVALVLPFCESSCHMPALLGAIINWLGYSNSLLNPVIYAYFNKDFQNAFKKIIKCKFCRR
In words: Binding affinity to displace [3H]2-(di-N-propylamino)-8-hydroxy-tetralin from 5-hydroxytryptamine 1A (5-HT1A) receptor in rat frontal cortex homogenates. Type of assay: tissue-based. In a few lines: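 Rat frontal cortex homogenate; [3H]-8-OH-DPAT displaced from specific 5-HT1A sites. Each compound was tested at four to six concentrations in triplicate per assay. Three to six independent assays were run per compound. Ki ± SEM (nM) reported.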
`c1ccc(CCN2CCN(c3cccc4ccoc34)CC2)cc1`: the inhibition constant Ki stood at 0.37 nM. The same measure for `c1ccc(CCCCN2CCN(c3cccc4c3OCCO4)CC2)cc1`: 0.32 nM; for `O=C(CCCN1CCN(c2cccc3c2OCCO3)CC1)c1ccccc1`: 0.67 nM. The same measure for `c1ccc(OCCCN2CCN(c3cccc4ccoc34)CC2)cc1`: 0.85 nM; for `c1ccc(CN2CCN(c3cccc4ccoc34)CC2)cc1`: 22 nM; for `O=C(NCCN1CCN(c2cccc3ccoc23)CC1)C1CCCCC1`: 0.2 nM. The same measure for `c1ccc2c(c1)OCC(CN1CCN(c3cccc4c3OCCO4)CC1)O2` (stereo not drawn): 4 nM; for `O=C(NCCN1CCN(c2cccc3c2OCCO3)CC1)c1ccc(F)cc1`: 0.3 nM. As to `c1ccc(OCCN2CCN(c3cccc4c3OCCO4)CC2)cc1`, the Ki was 0.73 nM. This Ki is about 2.4-fold higher than that of the compound before. `O=C(CCCN1CCN(c2cccc3c2OCCO3)CC1)c1ccc(F)cc1` had an inhibitory constant (Ki) of 1.4 nM.

In turn, `O=C(CCCN1CCN(c2cccc3ccoc23)CC1)c1ccc(F)cc1` gave a Ki of 1 nM. The same measure for `c1ccc(CCN2CCN(c3cccc4c3OCCO4)CC2)cc1`: 0.47 nM. The result for `O=C(NCCN1CCN(c2cccc3c2OCCO3)CC1)C1CCCCC1` reads 0.44 nM; that for `O=C(NCCN1CCN(c2cccc3ccoc23)CC1)c1ccc(F)cc1`, 0.15 nM.

`c1ccc2c(c1)OCC(CN1CCN(c3cccc4ccoc34)CC1)O2` (stereo not drawn) gave an inhibitory constant (Ki) of 5.8 nM. The compound `c1ccc(CN2CCN(c3cccc4c3OCCO4)CC2)cc1` returned a Ki of 28 nM. The result for `c1ccc(OCCCN2CCN(c3cccc4c3OCCO4)CC2)cc1` reads 0.95 nM. In turn, `c1ccc(OCCN2CCN(c3cccc4ccoc34)CC2)cc1` registered an inhibition constant Ki of 0.46 nM. Against the preceding compound, the Ki is about 2.1-fold lower.
